Experimental data reported in ChEMBL document CHEMBL3272149, “Synthesis and antibacterial activity of some derivatives of tolypomycinone. Relationship between structure and activity in ansamycins” (J Med Chem, 1977).
Converted amounts (≈) assume the structure as drawn. The source made the active and inactive calls. The calls are words filed in the database; no cut-off is given here.

Legend:
Escherichia coli = test: Antibacterial activity against Escherichia coli MC/35 assessed as inhibition of visible growth after 24 hrs by serial dilution method; format: functional; settings: MC/35, 24 h
[1] = test system: Salmonella enterica subsp. enterica serovar Paratyphi B; test: Antibacterial activity against Salmonella paratyphi B 0248 K assessed as inhibition of visible growth after 24 hrs by serial dilution method; format: functional
In short: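 Broth tube serial dilution in Brain Heart Infusion medium; inoculum 10^6 cells/mL; incubation 24 h at 35 °C; MIC taken as the lowest antibiotic concentration that prevented visible growth.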

Staphylococcus aureus [2] = test: Antibacterial activity against Staphylococcus aureus 209 P(FDA) assessed as inhibition of visible growth after 24 hrs by serial dilution method; format: functional
Klebsiella pneumoniae = test: Antibacterial activity against Klebsiella pneumoniae Ottaviani assessed as inhibition of visible growth after 24 hrs by serial dilution method; format: functional
Staphylococcus aureus [3] = test: Antibacterial activity against Staphylococcus aureus 209 P(FDA) assessed as inhibition of visible growth in simulated intestinal juice at pH 8.3 after 1 to 4 hrs by serial dilution method; format: functional, organism-based
In short: (§1)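 Compound dissolved in simulated gastric juice (pH 1.3) or simulated intestinal juice (pH 8.3). Samples were withdrawn at 1, 2 and 4 h and assayed for residual inhibitory activity against Staphylococcus.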

Staphylococcus aureus [4] = test: Antibacterial activity against Staphylococcus aureus 209 P(FDA) assessed as inhibition of visible growth in simulated gastric juice at pH 1.3 after 1 to 4 hrs by serial dilution method; format: functional, organism-based; in short: as §1
[5] = Stability in simulated gastric juice at pH 1.3; format: ADME; settings: simulated gi fluid; in short: as §1
[6] = Stability in simulated intestinal juice at pH 8.3; format: ADME; settings: simulated gi fluid; in short: as §1

With `CO[C@H]1/C=C/O[C@@]2(C)Oc3c(C)c(O)c4c(c3C2=O)C(=O)C(NCCc2ccccn2)=C(NC(=O)/C(C)=C\C(=O)[C@@H]2C[C@@H]2[C@H](O)[C@@H](C)[C@@H](O)[C@@H](C)[C@H](OC(C)=O)[C@@H]1C)C4=O` the MIC (Escherichia coli) was 6 µg/mL (≈ 7.23 µM), the MIC [1] was 12 µg/mL (≈ 14.5 µM) and the MIC (Staphylococcus aureus [2]) was < 0.005 µg/mL. It also gave an MIC (Klebsiella pneumoniae) of 25 µg/mL (≈ 30.1 µM).

For `CO[C@H]1/C=C/O[C@@]2(C)Oc3c(C)c(O)c4c(c3C2=O)C(=O)C(NCC2CCCO2)=C(NC(=O)/C(C)=C\C(=O)[C@@H]2C[C@@H]2[C@H](O)[C@@H](C)[C@@H](O)[C@@H](C)[C@H](OC(C)=O)[C@@H]1C)C4=O` (some centres not stated), the MIC (Escherichia coli) was 6 µg/mL (≈ 7.42 µM), the MIC [1] was 12 µg/mL (≈ 14.8 µM) and the MIC (Staphylococcus aureus [2]) was 0.005 µg/mL (≈ 0.00618 µM). For the same compound, the MIC (Klebsiella pneumoniae) was 25 µg/mL (≈ 30.9 µM).

For `CO[C@H]1/C=C/O[C@@]2(C)Oc3c(C)c(O)c4c(c3C2=O)C(=O)C(NCc2ccn(C)c2)=C(NC(=O)/C(C)=C\C(=O)[C@@H]2C[C@@H]2[C@H](O)[C@@H](C)[C@@H](O)[C@@H](C)[C@H](OC(C)=O)[C@@H]1C)C4=O`, the MIC (Escherichia coli) was 12 µg/mL (≈ 14.7 µM), the MIC [1] was 12 µg/mL (≈ 14.7 µM) and the MIC (Staphylococcus aureus [2]) was 0.005 µg/mL (≈ 0.00611 µM). It also gave an MIC (Klebsiella pneumoniae) of 12 µg/mL (≈ 14.7 µM).

With `CO[C@H]1/C=C/O[C@@]2(C)Oc3c(C)c(O)c4c(c3C2=O)C(=O)C(NCc2ccsc2)=C(NC(=O)/C(C)=C\C(=O)[C@@H]2C[C@@H]2[C@H](O)[C@@H](C)[C@@H](O)[C@@H](C)[C@H](OC(C)=O)[C@@H]1C)C4=O` the MIC (Escherichia coli) was 12 µg/mL (≈ 14.6 µM), the MIC [1] was 12 µg/mL (≈ 14.6 µM) and the MIC (Staphylococcus aureus [2]) was < 0.005 µg/mL. The MIC (Klebsiella pneumoniae) was 100 µg/mL (≈ 122 µM).

Compound `CNC1=C2NC(=O)/C(C)=C\C(=O)[C@@H]3C[C@@H]3[C@H](O)[C@@H](C)[C@@H](O)[C@@H](C)[C@H](OC(C)=O)[C@H](C)[C@@H](OC)/C=C/O[C@@]3(C)Oc4c(C)c(O)c(c(c4C3=O)C1=O)C2=O` has an MIC (Escherichia coli) of 50 µg/mL (≈ 67.7 µM), an MIC [1] of 12 µg/mL (≈ 16.2 µM) and an MIC (Staphylococcus aureus [2]) of 0.005 µg/mL (≈ 0.00677 µM). It also gave an MIC (Klebsiella pneumoniae) of 25 µg/mL (≈ 33.8 µM).

In the case of `CO[C@H]1/C=C/O[C@@]2(C)Oc3c(C)c(O)c4c(c3C2=O)C(=O)C(N(C)C)=C(NC(=O)/C(C)=C\C(=O)[C@@H]2C[C@@H]2[C@H](O)[C@@H](C)[C@@H](O)[C@@H](C)[C@H](OC(C)=O)[C@@H]1C)C4=O`, the MIC (Escherichia coli) is reported as 50 µg/mL (≈ 66.4 µM), the MIC [1] is reported as 100 µg/mL (≈ 133 µM) and the MIC (Staphylococcus aureus [2]) is reported as 0.025 µg/mL (≈ 0.0332 µM). It also gave an MIC (Klebsiella pneumoniae) of 100 µg/mL (≈ 133 µM).

With `CO[C@H]1/C=C/O[C@@]2(C)Oc3c(C)c(O)c4c(c3C2=O)C(=O)C(NCCN2CCOCC2)=C(NC(=O)/C(C)=C\C(=O)[C@@H]2C[C@@H]2[C@H](O)[C@@H](C)[C@@H](O)[C@@H](C)[C@H](OC(C)=O)[C@@H]1C)C4=O` the MIC (Escherichia coli) was 12 µg/mL (≈ 14.3 µM), the inhibition (Staphylococcus aureus [3]) was “Active” and the MIC [1] was 12 µg/mL (≈ 14.3 µM). The inhibition (Staphylococcus aureus [4]) was “Active”, the Stability [5] was “Stable” and the MIC (Staphylococcus aureus [2]) was < 0.005 µg/mL. For the same compound, the Stability [6] was “Stable” and the MIC (Klebsiella pneumoniae) was 50 µg/mL (≈ 59.7 µM).

For `CO[C@H]1/C=C/O[C@@]2(C)Oc3c(C)c(O)c4c(c3C2=O)C(=O)C(NCCNc2ccc([N+](=O)[O-])cn2)=C(NC(=O)/C(C)=C\C(=O)[C@@H]2C[C@@H]2[C@H](O)[C@@H](C)[C@@H](O)[C@@H](C)[C@H](OC(C)=O)[C@@H]1C)C4=O`, the MIC (Escherichia coli) was > 50 µg/mL, the MIC [1] was > 50 µg/mL and the MIC (Staphylococcus aureus [2]) was < 0.025 µg/mL. The MIC (Klebsiella pneumoniae) was > 50 µg/mL.

`COC(CCNC1=C2NC(=O)/C(C)=C\C(=O)[C@@H]3C[C@@H]3[C@H](O)[C@@H](C)[C@@H](O)[C@@H](C)[C@H](OC(C)=O)[C@H](C)[C@@H](OC)/C=C/O[C@@]3(C)Oc4c(C)c(O)c(c(c4C3=O)C1=O)C2=O)OC` gave an MIC (Escherichia coli) of 25 µg/mL (≈ 30.2 µM), an MIC [1] of 25 µg/mL (≈ 30.2 µM) and an MIC (Staphylococcus aureus [2]) of 0.005 µg/mL (≈ 0.00605 µM). The MIC (Klebsiella pneumoniae) was 50 µg/mL (≈ 60.5 µM).

In the case of `CO[C@H]1/C=C/O[C@@]2(C)Oc3c(C)c(O)c4c(c3C2=O)C(=O)C(NCc2ccc3c(c2)OCO3)=C(NC(=O)/C(C)=C\C(=O)[C@@H]2C[C@@H]2[C@H](O)[C@@H](C)[C@@H](O)[C@@H](C)[C@H](OC(C)=O)[C@@H]1C)C4=O`, the MIC (Escherichia coli) is reported as > 100 µg/mL, the MIC [1] is reported as 100 µg/mL (≈ 116 µM) and the MIC (Staphylococcus aureus [2]) is reported as < 0.005 µg/mL. For the same compound, the MIC (Klebsiella pneumoniae) was > 100 µg/mL.

Work on `CO[C@H]1/C=C/O[C@@]2(C)Oc3c(C)c(O)c4c(c3C2=O)C(=O)C(NCCN2CCN(C)CC2)=C(NC(=O)/C(C)=C\C(=O)[C@@H]2C[C@@H]2[C@H](O)[C@@H](C)[C@@H](O)[C@@H](C)[C@H](OC(C)=O)[C@@H]1C)C4=O` yielded an MIC (Escherichia coli) of 25 µg/mL (≈ 29.4 µM), an MIC [1] of 6 µg/mL (≈ 7.05 µM) and an MIC (Staphylococcus aureus [2]) of 0.025 µg/mL (≈ 0.0294 µM). It also gave an MIC (Klebsiella pneumoniae) of 12 µg/mL (≈ 14.1 µM).

With `CNC1=C2NC(=O)C(C)(NC)CC(=O)[C@@H]3C[C@@H]3[C@H](O)[C@@H](C)[C@@H](O)[C@@H](C)[C@H](OC(C)=O)[C@H](C)[C@@H](OC)/C=C/O[C@@]3(C)Oc4c(C)c(O)c(c(c4C3=O)C1=O)C2=O` (some centres not stated) the MIC (Escherichia coli) was > 100 µg/mL, the MIC [1] was 50 µg/mL (≈ 64.9 µM) and the MIC (Staphylococcus aureus [2]) was 0.005 µg/mL (≈ 0.00649 µM). For the same compound, the MIC (Klebsiella pneumoniae) was > 100 µg/mL.
